The source made the active and inactive calls. The calls are words filed in the database; no cut-off is given here.
What was measured:
[1] = biological target: T1, Bile acid receptor (Homo sapiens) (UniProt Q96RI1); experiment: Modulation of FXR in human HepG2 cells assessed as induction of PPARalpha mRNA expression at 10 nM by qRT-PCR analysis; format: cell-based
T1 sequence (whole entry): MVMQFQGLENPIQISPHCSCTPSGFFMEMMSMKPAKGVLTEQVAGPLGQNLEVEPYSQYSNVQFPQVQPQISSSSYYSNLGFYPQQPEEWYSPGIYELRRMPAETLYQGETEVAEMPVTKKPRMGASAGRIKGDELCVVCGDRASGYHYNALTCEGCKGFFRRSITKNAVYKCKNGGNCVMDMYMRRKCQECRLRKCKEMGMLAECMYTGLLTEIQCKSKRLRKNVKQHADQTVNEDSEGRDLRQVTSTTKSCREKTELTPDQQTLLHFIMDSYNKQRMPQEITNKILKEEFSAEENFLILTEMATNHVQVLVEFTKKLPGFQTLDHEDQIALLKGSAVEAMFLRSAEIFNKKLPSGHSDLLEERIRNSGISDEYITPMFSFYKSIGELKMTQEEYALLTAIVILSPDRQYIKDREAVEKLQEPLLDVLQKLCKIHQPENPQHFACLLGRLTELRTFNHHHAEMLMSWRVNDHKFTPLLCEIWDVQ
How it was run: (§1)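 HepG2 hepatocarcinoma cells were incubated with the compound at 10 nM. FXR target-gene mRNA was quantified by qRT-PCR (n = 3), with significance at p < 0.05, 0.01 and 0.001.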

Bile acid receptor = biological target: T2, Bile acid receptor (Homo sapiens, UniProt Q96RI1); experiment: Transactivation of human FXR expressed in human HeLa cells co-expressing BSEP after 24 hrs by dual-glo luciferase reporter gene assay; format: cell-based; conditions: read-out: EC50
T2 sequence (Q96RI1 whole entry): T1 sequence (whole entry)
How it was run: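 Full-length reporter system with constitutive expression of hFXR and hRXR. A constitutive Renilla luciferase served for normalization and as a toxicity control. Maximum relative activation was expressed against a reference FXR agonist at 3 µM, set as 100%.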

[2] = biological target: Retinoic acid receptor RXR-gamma (Homo sapiens) (UniProt P48443); experiment: Antagonist activity at GAL4-tagged human RXRgamma ligand binding domain (229 to 463 residues) expressed in HEK293T cells at 1 uM after 12 to 14 hrs by dual-glo luciferase reporter gene assay; format: cell-based; conditions: HEK-293T
Sequence of Retinoic acid receptor RXR-gamma (Homo sapiens) (P48443 whole entry, the tested form may be a part): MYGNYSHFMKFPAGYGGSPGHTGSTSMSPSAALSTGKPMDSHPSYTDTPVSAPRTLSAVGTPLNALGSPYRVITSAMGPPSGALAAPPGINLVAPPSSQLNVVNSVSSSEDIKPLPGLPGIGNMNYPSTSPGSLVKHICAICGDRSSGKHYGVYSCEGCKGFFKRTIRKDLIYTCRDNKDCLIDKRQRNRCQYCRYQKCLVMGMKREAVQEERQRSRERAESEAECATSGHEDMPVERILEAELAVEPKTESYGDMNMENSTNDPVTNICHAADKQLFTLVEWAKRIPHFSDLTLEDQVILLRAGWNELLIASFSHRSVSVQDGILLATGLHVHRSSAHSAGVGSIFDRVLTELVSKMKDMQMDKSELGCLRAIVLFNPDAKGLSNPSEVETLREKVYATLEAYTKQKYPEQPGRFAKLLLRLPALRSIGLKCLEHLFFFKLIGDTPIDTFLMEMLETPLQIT
How it was run: (§2)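 Run as a selectivity screen against each listed receptor (14 nuclear receptors plus TGR5), in both agonist and antagonist modes. Test concentration was 1 µM, with n = 3.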

[3] = biological target: Retinoic acid receptor RXR-alpha (Homo sapiens) (UniProt P19793); experiment: Transactivation of GAL4-tagged human RXRalpha ligand binding domain (225 to 462 residues) expressed in HEK293T cells at 1 uM after 12 to 14 hrs by dual-glo luciferase reporter gene assay; format: cell-based; conditions: HEK-293T; how it was run: as §2
Sequence of Retinoic acid receptor RXR-alpha (Homo sapiens) (P19793 whole entry, the tested form may be a part, canonical isoform): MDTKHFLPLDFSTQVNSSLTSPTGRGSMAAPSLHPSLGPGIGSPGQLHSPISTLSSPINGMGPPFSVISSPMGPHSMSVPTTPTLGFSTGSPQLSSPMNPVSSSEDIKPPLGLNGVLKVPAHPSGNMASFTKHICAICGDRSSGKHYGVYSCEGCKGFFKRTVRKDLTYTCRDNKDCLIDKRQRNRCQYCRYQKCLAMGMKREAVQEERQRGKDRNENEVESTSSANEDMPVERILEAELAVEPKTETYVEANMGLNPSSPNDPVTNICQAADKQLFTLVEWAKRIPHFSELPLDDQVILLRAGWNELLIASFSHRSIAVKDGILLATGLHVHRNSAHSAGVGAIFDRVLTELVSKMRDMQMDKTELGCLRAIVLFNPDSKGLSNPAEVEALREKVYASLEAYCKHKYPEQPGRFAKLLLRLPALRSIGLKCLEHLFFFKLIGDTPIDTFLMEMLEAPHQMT

[4] = biological target: Retinoic acid receptor RXR-beta (Homo sapiens) (UniProt P28702); experiment: Transactivation of GAL4-tagged human RXRbeta isoform 1 ligand binding domain (294 to 533 residues) expressed in HEK293T cells at 1 uM after 12 to 14 hrs by dual-glo luciferase reporter gene assay; format: cell-based; conditions: HEK-293T; how it was run: as §2
Sequence of Retinoic acid receptor RXR-beta (Homo sapiens) (P28702 whole entry, the tested form may be a part, canonical isoform): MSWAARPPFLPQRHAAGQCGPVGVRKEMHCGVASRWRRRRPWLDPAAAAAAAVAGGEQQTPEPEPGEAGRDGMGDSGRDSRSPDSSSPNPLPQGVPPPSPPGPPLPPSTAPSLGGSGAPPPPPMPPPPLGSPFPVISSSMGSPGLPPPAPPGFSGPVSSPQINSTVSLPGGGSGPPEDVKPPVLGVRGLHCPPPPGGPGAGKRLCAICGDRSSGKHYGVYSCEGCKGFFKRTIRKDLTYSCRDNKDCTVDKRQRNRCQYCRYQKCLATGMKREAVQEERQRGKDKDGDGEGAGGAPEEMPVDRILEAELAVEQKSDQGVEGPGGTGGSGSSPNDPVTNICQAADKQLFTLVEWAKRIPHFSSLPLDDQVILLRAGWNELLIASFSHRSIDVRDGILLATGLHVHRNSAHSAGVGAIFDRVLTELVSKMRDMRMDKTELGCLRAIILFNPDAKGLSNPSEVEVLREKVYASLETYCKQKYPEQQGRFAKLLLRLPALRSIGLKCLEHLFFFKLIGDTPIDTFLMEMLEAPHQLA

[5] = biological target: Retinoic acid receptor alpha (Homo sapiens) (UniProt P10276); experiment: Transactivation of GAL4-tagged human RARalpha1 ligand binding domain (177 to 462 residues) expressed in HEK293T cells at 1 uM after 12 to 14 hrs by dual-glo luciferase reporter gene assay; format: cell-based; conditions: HEK-293T; how it was run: as §2
Sequence of Retinoic acid receptor alpha (Homo sapiens) (P10276 whole entry, the tested form may be a part, canonical isoform): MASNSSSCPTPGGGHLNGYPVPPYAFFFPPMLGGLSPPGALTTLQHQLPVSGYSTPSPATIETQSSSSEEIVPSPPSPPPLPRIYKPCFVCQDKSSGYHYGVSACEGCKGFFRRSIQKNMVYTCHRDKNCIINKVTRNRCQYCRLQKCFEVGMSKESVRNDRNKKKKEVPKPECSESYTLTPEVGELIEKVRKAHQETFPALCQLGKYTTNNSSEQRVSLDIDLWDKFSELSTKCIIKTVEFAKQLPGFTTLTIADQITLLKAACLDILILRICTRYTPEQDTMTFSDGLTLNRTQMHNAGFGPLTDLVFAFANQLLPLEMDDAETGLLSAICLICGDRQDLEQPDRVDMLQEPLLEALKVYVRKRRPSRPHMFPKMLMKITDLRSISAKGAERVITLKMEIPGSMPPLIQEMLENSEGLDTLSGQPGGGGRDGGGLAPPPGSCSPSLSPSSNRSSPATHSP

[6] = biological target: Vitamin D3 receptor (Homo sapiens) (UniProt P11473); experiment: Antagonist activity at GAL4-tagged human VDR isoform 1 ligand binding domain (119 to 427 residues) expressed in HEK293T cells at 1 uM after 12 to 14 hrs by dual-glo luciferase reporter gene assay; format: cell-based; conditions: HEK-293T; how it was run: as §2
Sequence of Vitamin D3 receptor (Homo sapiens) (P11473 whole entry, the tested form may be a part, canonical isoform): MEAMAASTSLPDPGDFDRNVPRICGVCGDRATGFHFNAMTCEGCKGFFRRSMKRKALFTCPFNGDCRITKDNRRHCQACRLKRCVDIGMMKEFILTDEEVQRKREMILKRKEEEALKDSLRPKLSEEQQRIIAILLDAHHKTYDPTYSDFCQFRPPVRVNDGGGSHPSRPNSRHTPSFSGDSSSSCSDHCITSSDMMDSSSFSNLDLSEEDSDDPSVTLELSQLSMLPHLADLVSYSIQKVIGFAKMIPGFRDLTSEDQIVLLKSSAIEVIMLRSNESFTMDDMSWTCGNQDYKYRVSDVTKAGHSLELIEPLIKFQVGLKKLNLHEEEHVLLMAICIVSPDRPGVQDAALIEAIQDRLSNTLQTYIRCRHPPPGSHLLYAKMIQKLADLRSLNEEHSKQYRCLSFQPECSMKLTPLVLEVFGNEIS

HeLa [7] = experiment: Selectivity ratio for human FXR expressed in human HeLa cells co-expressing BSEP over GAL4-tagged human RARbeta1 ligand binding domain (177 to 455 residues) expressed in HEK293T cells; format: cell-based
HeLa [8] = experiment: Selectivity ratio for human FXR expressed in human HeLa cells co-expressing BSEP over GAL4-tagged human LXRalpha ligand binding domain expressed in HEK293T cells; format: cell-based
HeLa [9] = experiment: Selectivity ratio for human FXR expressed in human HeLa cells co-expressing BSEP over GAL4-tagged human RARalpha1 ligand binding domain (177 to 462 residues) expressed in HEK293T cells; format: cell-based
[10] = biological target: T1, Bile acid receptor (Homo sapiens); experiment: Modulation of FXR in human HepG2 cells assessed as induction of BSEP mRNA expression at 10 nM by qRT-PCR analysis; format: cell-based; how it was run: as §1
[11] = biological target: G-protein coupled bile acid receptor 1 (Homo sapiens) (UniProt Q8TDU6); experiment: Antagonist activity at TGR5 (unknown origin) expressed in HEK293T cells at 1 uM after 12 to 14 hrs by dual-glo luciferase reporter gene assay; format: cell-based; how it was run: as §2
Sequence of G-protein coupled bile acid receptor 1 (Homo sapiens) (Q8TDU6 whole entry): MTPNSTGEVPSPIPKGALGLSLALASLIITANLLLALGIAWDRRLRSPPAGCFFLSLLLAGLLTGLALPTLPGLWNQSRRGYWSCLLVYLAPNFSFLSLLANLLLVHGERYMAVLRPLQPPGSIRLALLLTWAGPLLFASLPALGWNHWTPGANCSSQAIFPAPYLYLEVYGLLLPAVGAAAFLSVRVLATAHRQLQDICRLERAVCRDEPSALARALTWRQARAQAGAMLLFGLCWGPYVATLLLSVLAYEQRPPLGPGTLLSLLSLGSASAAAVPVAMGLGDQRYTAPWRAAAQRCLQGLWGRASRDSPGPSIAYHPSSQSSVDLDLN

HeLa [12] = experiment: Selectivity ratio for human FXR expressed in human HeLa cells co-expressing BSEP over TGR5 (unknown origin) expressed in HEK293T cells; format: cell-based
[13] = biological target: T1, Bile acid receptor (Homo sapiens); experiment: Modulation of FXR in human HepG2 cells assessed as induction of SHP mRNA expression at 10 nM by qRT-PCR analysis; format: cell-based; how it was run: as §1
[14] = biological target: Retinoic acid receptor RXR-beta (Homo sapiens) (UniProt P28702); experiment: Antagonist activity at GAL4-tagged human RXRbeta isoform 1 ligand binding domain (294 to 533 residues) expressed in HEK293T cells at 1 uM after 12 to 14 hrs by dual-glo luciferase reporter gene assay; format: cell-based; conditions: HEK-293T; how it was run: as §2
[15] = biological target: Retinoic acid receptor RXR-alpha (Homo sapiens) (UniProt P19793); experiment: Antagonist activity at GAL4-tagged human RXRalpha ligand binding domain (225 to 462 residues) expressed in HEK293T cells at 1 uM after 12 to 14 hrs by dual-glo luciferase reporter gene assay; format: cell-based; conditions: HEK-293T; how it was run: as §2
[16] = biological target: Nuclear receptor subfamily 1 group I member 2 (Homo sapiens, UniProt O75469); experiment: Transactivation of GAL4-tagged human PXR isoform 1 ligand binding domain (138 to 434 residues) expressed in HEK293T cells at 1 uM after 12 to 14 hrs by dual-glo luciferase reporter gene assay; format: cell-based; conditions: hek-293t; how it was run: as §2
Sequence of Nuclear receptor subfamily 1 group I member 2 (O75469 whole entry, the tested form may be a part, canonical isoform): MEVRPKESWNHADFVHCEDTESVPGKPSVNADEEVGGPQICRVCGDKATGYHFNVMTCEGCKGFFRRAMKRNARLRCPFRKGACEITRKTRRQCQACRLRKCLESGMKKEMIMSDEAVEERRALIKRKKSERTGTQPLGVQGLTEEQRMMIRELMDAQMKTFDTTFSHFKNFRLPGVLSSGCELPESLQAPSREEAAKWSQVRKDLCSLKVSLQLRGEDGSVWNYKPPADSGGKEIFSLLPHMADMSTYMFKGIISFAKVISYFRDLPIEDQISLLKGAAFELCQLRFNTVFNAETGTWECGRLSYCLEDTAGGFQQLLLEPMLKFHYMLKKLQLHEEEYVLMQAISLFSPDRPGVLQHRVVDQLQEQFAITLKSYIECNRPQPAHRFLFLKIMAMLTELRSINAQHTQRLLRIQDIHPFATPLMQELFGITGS

[17] = biological target: Peroxisome proliferator-activated receptor alpha (Homo sapiens) (UniProt Q07869); experiment: Transactivation of GAL4-tagged human PPARalpha ligand binding domain expressed in HEK293T cells at 1 uM after 12 to 14 hrs by dual-glo luciferase reporter gene assay; format: cell-based; conditions: HEK-293T; how it was run: as §2
Sequence of Peroxisome proliferator-activated receptor alpha (Homo sapiens) (Q07869 whole entry, the tested form may be a part): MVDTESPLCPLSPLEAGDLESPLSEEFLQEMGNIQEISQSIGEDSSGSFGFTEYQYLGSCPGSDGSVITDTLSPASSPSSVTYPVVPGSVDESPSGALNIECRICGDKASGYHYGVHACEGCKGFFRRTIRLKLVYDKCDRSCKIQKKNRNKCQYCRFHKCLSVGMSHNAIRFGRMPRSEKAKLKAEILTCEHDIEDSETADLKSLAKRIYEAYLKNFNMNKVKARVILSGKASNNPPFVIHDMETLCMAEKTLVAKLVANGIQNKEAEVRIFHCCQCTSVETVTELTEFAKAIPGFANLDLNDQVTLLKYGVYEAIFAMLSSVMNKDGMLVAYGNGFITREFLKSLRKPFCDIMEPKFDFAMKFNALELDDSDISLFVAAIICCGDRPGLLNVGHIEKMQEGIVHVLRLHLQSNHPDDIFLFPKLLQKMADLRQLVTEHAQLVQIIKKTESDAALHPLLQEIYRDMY

[18] = biological target: T1, Bile acid receptor (Homo sapiens); experiment: Modulation of FXR in human HepG2 cells assessed as induction of OSTalpha mRNA expression at 10 nM by qRT-PCR analysis; format: cell-based; how it was run: as §1
[19] = biological target: Peroxisome proliferator-activated receptor delta (Homo sapiens) (UniProt Q03181); experiment: Transactivation of GAL4-tagged human PPARdelta ligand binding domain expressed in HEK293T cells at 1 uM after 12 to 14 hrs by dual-glo luciferase reporter gene assay; format: cell-based; conditions: HEK-293T; how it was run: as §2
Sequence of Peroxisome proliferator-activated receptor delta (Homo sapiens) (Q03181 whole entry, the tested form may be a part): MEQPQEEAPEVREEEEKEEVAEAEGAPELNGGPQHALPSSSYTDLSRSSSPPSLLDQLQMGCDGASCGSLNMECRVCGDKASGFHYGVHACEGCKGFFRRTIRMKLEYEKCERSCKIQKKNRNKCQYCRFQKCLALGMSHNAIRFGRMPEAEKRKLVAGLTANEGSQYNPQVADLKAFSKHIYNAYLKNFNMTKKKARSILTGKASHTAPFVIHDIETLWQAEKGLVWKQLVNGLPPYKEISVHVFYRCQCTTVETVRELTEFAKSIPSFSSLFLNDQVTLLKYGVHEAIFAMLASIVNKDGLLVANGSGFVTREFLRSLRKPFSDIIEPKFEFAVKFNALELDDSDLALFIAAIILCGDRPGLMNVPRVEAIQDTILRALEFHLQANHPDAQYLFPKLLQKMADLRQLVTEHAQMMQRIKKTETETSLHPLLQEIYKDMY

[20] = biological target: T1, Bile acid receptor (Homo sapiens); experiment: Transactivation of human FXR expressed in human HeLa cells co-expressing BSEP at 3 uM after 24 hrs by dual-glo luciferase reporter gene assay relative to GW4064; format: cell-based
How it was run: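 Full-length FXR reporter gene assay with constitutively expressed hFXR and hRXR, plus renilla luciferase for normalization and toxicity control. Maximum relative activation is expressed against the reference agonist at 3 µM, set as 100%.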

[21] = Lipophilicity, logD of compound at pH 7.4 by LC-MS analysis; format: physicochemical; conditions: buffer, read-out: logD

Activity [1]: Active | inhibition [2]: inactive | Activity [3]: inactive | Activity [4]: inactive | Activity [5]: inactive | inhibition [6]: inactive | inhibition [11]: inactive | Activity [13]: Active | inhibition [14]: inactive | inhibition [15]: inactive | Activity [16]: Not Active | Activity [17]: inactive | Activity [18]: Active | Activity [19]: inactive | logD [21]: 1.69
SMILES: COc1ccc(CNc2c(-c3cc(Cl)ccn3)nc3ccc(Cl)cn23)cc1
EC50 (Bile acid receptor): 0.3 nM | Selectivity ratio (HeLa [7]): 3000 | Selectivity ratio (HeLa [8]): 3000 | Selectivity ratio (HeLa [9]): 3000 | Activity [10]: Active | Selectivity ratio (HeLa [12]): 3000 | max activation [20]: 23%

Reference: ChEMBL document CHEMBL4038333, “Nonacidic Farnesoid X Receptor Modulators” (J Med Chem, 2017)
